The values below come from ChEMBL document CHEMBL1145905, “Design and synthesis of novel dimeric morphinan ligands for kappa and micro opioid receptors” (J Med Chem, 2003).

Experiment [1] concerns the target Opioid receptors; delta & kappa (Homo sapiens) (UniProt P41145+P41143). The experiment is described as follows: Selective inhibitory activity was determined against kappa & delta opioid receptor in chinese Hamster Ovary (CHO) cell membranes.
The target in experiment [2] is T1, Mu-type opioid receptor (Homo sapiens, UniProt P35372). Kind of experiment: Inhibitory activity against Opioid receptor mu 1 in chinese Hamster Ovary (CHO) cells membranes was determined using [3H]-DAMGO radioligand. The class given is cell-based.
T1 sequence (P35372 whole entry): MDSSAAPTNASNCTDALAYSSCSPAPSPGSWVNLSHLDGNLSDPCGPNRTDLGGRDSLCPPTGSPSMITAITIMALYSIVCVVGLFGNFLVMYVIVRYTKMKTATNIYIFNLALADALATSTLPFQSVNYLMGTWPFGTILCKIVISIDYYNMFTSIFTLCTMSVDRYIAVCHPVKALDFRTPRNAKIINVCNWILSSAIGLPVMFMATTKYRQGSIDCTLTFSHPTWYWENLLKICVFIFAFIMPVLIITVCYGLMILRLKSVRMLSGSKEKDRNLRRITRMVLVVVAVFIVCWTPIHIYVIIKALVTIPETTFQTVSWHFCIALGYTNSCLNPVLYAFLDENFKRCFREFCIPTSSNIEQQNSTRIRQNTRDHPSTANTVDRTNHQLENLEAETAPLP
For experiment [3], the target named is T2, Kappa-type opioid receptor (Homo sapiens, UniProt P41145). The experiment is described as follows: Inhibitory activity against Opioid receptor kappa 1 in chinese Hamster Ovary (CHO) cell membranes was determined using [3H]U-69593 radioligand.
T2 sequence (P41145 whole entry): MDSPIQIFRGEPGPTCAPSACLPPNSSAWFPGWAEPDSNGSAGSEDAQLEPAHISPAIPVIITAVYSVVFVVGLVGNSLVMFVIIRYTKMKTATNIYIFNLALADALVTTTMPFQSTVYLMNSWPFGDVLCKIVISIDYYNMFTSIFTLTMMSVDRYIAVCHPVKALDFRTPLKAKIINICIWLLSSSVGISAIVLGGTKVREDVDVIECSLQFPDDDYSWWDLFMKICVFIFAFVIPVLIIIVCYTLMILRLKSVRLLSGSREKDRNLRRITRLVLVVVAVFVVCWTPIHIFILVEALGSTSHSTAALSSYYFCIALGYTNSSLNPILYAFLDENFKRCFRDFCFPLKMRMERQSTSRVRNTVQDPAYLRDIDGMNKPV
Experiment [4] addresses Delta-type opioid receptor (Homo sapiens, UniProt P41143). Kind of experiment: Inhibitory activity against Opioid receptor delta 1 in chinese Hamster Ovary (CHO) cell membranes was determined using [3H]naltrindole radioligand.
In experiment [5] the target is T1, Mu-type opioid receptor. Kind of experiment: Inhibitory activity was determined in stimulating [35S]-GTP-gamma S binding mediated by the Opioid receptor mu 1 in chinese Hamster Ovary (CHO)membranes.
Experiment [6] has as its target T1, Mu-type opioid receptor. The experiment is described as follows: Maximal percent inhibitory activity was determined in stimulating [35S]-GTP-gamma S binding mediated by the Opioid receptor mu 1 in chinese Hamster Ovary (CHO) cell membranes. The gist of the method:
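Antagonist mode: human μ-CHO membranes (7.5 μg protein) with 200 nM DAMGO plus varying compound concentrations, 3 μM GDP, […] [35S]GTPγS, 60 min at 30 °C, pH 7.4 buffer with Mg2+/NaCl/EGTA; filtration, counting.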

Experiment [7] has as its target T2, Kappa-type opioid receptor. The experiment is described as follows: Inhibitory activity in stimulating [35S]-GTP-gamma S binding mediated by the Opioid receptor kappa 1 in chinese Hamster Ovary (CHO) cell membranes was determined. Type of experiment: functional.
Experiment [8] has as its target T1, Mu-type opioid receptor.
The target in experiment [9] is T1, Mu-type opioid receptor. Kind of experiment: Percent maximal stimulation in [35S]-GTP-gamma S binding assay mediated by the Opioid receptor mu 1 in chinese Hamster Ovary (CHO)membranes.
Experiment [10] addresses T2, Kappa-type opioid receptor. The experiment is described as follows: Inhibitory activity in stimulating [35S]-GTP-gamma S binding mediated by the Opioid receptor kappa 1 in chinese Hamster Ovary (CHO) cell membranes. The class given is functional. Put shortly:
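Antagonist mode: membranes of CHO cells stably expressing human κ receptor (15 µg protein/tube) incubated with varying compound concentrations plus 100 nM U50,488, 60 min at 30 °C, in Tris/MgCl2/NaCl/EGTA buffer pH 7.4 with 3 µM GDP and [35S]GTPγS. Filtration, scintillation counting. Nonspecific binding with 10 µM GTPγS.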

Experiment [11] concerns the target Opioid receptors; mu & kappa (Homo sapiens) (UniProt P41145+P35372). The experiment is described as follows: Selective inhibitory activity was determined against kappa & mu opioid receptor in chinese Hamster Ovary (CHO) cell membranes.
The target of experiment [12] is T2, Kappa-type opioid receptor. The experiment is described as follows: Percent maximal stimulation in [35S]-GTP-gamma S binding assay mediated by the Opioid receptor kappa 1 in chinese Hamster Ovary (CHO)membranes. Type of experiment: functional.

Sequence of Delta-type opioid receptor (P41143 whole entry): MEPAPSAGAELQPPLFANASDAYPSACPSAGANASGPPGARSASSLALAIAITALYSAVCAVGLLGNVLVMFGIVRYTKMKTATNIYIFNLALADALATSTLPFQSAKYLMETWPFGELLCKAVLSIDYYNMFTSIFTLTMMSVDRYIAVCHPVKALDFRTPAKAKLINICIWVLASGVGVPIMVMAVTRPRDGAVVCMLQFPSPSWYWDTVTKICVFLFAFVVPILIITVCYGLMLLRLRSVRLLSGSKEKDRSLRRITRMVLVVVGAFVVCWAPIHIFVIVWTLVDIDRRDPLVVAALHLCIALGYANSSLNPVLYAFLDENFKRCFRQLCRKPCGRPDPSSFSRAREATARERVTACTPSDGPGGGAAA
Sequence of Opioid receptors; delta & kappa (Homo sapiens) (P41143 whole entry, looked up): as the sequence (P41143 whole entry) above
Sequence of Opioid receptors; delta & kappa (Homo sapiens) (P41145 whole entry, looked up): as the sequence (P41145 whole entry) above
Sequence of Opioid receptors; mu & kappa (Homo sapiens) (P35372 whole entry, looked up): as the sequence (P35372 whole entry) above
Sequence of Opioid receptors; mu & kappa (Homo sapiens) (P41145 whole entry, looked up): as the sequence (P41145 whole entry) above

As for `O=C(/C=C/C(=O)Oc1ccc2c(c1)[C@@]13CCCC[C@H]1[C@@H](C2)N(CC1CCC1)CC3)Oc1ccc2c(c1)[C@@]13CCCC[C@H]1[C@@H](C2)N(CC1CCC1)CC3`, the Selectivity in experiment [1] was 120; in experiment [11], 3. The Ki in experiment [2] came to 0.2 nM; in experiment [3] it was 0.078 nM; in [4] it was 9.4 nM. Further, the IC50 amounted to 610 nM in experiment [5] and 2400 nM in experiment [10]. The molecule also yielded an Imax in experiment [6] of 100%. In addition, the EC50 in experiment [7] came out at 2.3 nM; in experiment [8], 2.9 nM. Also, the results for the Emax in experiment [9] and in experiment [12] were 50% and 90%, respectively.
